Reference: PubChem BioAssay AID651628 (The Scripps Research Institute Molecular Screening Center, 2012)
A number with no mark means an inactive call. Active and inactive are the calls of the source.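 Rule for the calls: active = at least one off-target enzyme showing weaker fluorescent probe labeling in any proteome panel; inactive = no off-target enzyme affected in any panel.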

The compounds below were run on Soluble Proteome (assay: proteome-wide probe labelling blockade by competitive ABPP – cell lysate, gel-based fluorescence, soluble and membrane fractions, selectivity assay for PAD4 inhibitor project, late-stage follow-up (AID 651628)). Conditions: MCF7 proteome, CA-Rh gel-based ABPP, anti-target count, at 10 µM, stronger effect = higher value.
In short: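 Buffer or medium: DPBS; System: MCF7 soluble or membrane proteome; Quantity: proteome protein concentration of 1 mg/ml; Also added: CA-Rh probe, 10 µM; Times: compound pre-incubation 1 h, then probe labelling 1 h, both 25 °C; Control set: DMSO-only reference; Signal: SDS-PAGE separation with in-gel fluorescence scanning of labelled bands.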
`O=C1C=C(Br)C(=O)c2ncccc21` was tested, and the number of anti-targets was > 5 (active).
`NC1=CC(=O)c2ccc(-c3ccccn3)nc2C1=O` was tested, and the number of anti-targets was 0.
`COC(=O)c1nc(C(=O)OC)c(NC(C)=O)c(-c2ccccc2Br)c1C` gave a number of anti-targets of 0.
Work on `O=C1C(O)=C(O)C(=O)c2ncccc21` yielded a number of anti-targets of 0.
`COC1=C(Br)C(=O)c2nc(-c3ccccn3)ccc2C1=O` was tested, and the number of anti-targets was 0.
In the case of `COC1=C(I)C(=O)c2nc(C#N)ccc2C1=O`, the number of anti-targets is reported as > 5 (active).
`COC(=O)c1cccc(-c2ccc3c(n2)C(=O)C(Br)=CC3=O)n1` was tested, and the number of anti-targets was 0.
For `COC1=CC(=O)c2nc(C#N)ccc2C1=O`, the number of anti-targets was > 5 (active).
With `COC1=C(N)C(=O)c2ncccc2C1=O` the number of anti-targets was 0.
For `COC(=O)c1cccc(-c2ccc3c(n2)C(=O)C(N)=CC3=O)n1`, the number of anti-targets was 0.
`NC1=CC(=O)c2cccnc2C1=O` showed a number of anti-targets of 0.
`NC1=CC(=O)c2ccc(-c3cccc(C(=O)O)n3)nc2C1=O` showed a number of anti-targets of 0.
For `COC1=C(N)C(=O)c2nc(-c3nc(C(=O)O)c(C)c(-c4ccc(OC)c(OC)c4O)c3N)ccc2C1=O`, the number of anti-targets was 0.
With `COC1=C(Br)C(=O)c2ncccc2C1=O` the number of anti-targets was > 5 (active).
